According to ChEMBL document CHEMBL4406806, “Design, Synthesis, and Characterization of Ogerin-Based Positive Allosteric Modulators for G Protein-Coupled Receptor 68 (GPR68)” (J Med Chem, 2019):
Calls of active or inactive are those of the source. No cut-off for these calls is given here.

Columns and labels:
Assay type in all cases: functional, cell-based
[1] = target: G-protein coupled receptor 68 (Homo sapiens) (UniProt Q15743); assay: (§1) Positive allosteric modulation of human GPR68 expressed in HEK293T cells co-expressing Gs assessed as stimulation of proton-mediated cAMP production by measuring allosteric affinity cooperativity in HBSS buffer containing pH 6.8 to 8.2 HEPES/pH 8.3 to 8.6 TAPS measured after 20 to 30 mins in presence of PDE inhibitor Ro 20-1724 by luciferase-glo reporter gene assay
Summary of the method: (§2)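 Transient co-transfection of HEK293T with receptor and GloSensor plasmids using PEI, overnight, then replated in DMEM + 1% dFBS for 6–24 h. Luciferin 3.5 mM loaded for 1 h at 37 °C in HBSS/20 mM TAPS, pH 8.40. Proton series: Ca/Mg-free HBSS with MES (pH 5.60–6.70), HEPES (6.80–8.20) or TAPS (8.30–8.60), plus 10 μM Ro 20-1724. BSA 1 mg/mL added where solubility required. Luminescence read at 20–30 min. At least six 16-point proton curves across modulator concentrations, quadruplicate, ≥3 independent assays.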

[2] = target: G-protein coupled receptor 68 (Homo sapiens) (UniProt Q15743); assay: as §1, with “efficacy” for “allosteric affinity”; summary of the method: as §2
[3] = target: G-protein coupled receptor 68 (Homo sapiens) (UniProt Q15743); assay: as §1, with “index” for “affinity cooperativity”; summary of the method: as §2
[4] = target: G-protein coupled receptor 68 (Homo sapiens) (UniProt Q15743); assay: Positive allosteric modulation of human GPR68 expressed in HEK293T cells co-expressing Gs assessed as stimulation of proton-mediated cAMP production by measuring allosteric binding affinity in HBSS buffer containing pH 6.8 to 8.2 HEPES/pH 8.3 to 8.6 TAPS measured after 20 to 30 mins in presence of PDE inhibitor Ro 20-1724 by luciferase-glo reporter gene assay; summary of the method: as §2

Sequence of G-protein coupled receptor 68 (Homo sapiens) (Q15743 whole entry): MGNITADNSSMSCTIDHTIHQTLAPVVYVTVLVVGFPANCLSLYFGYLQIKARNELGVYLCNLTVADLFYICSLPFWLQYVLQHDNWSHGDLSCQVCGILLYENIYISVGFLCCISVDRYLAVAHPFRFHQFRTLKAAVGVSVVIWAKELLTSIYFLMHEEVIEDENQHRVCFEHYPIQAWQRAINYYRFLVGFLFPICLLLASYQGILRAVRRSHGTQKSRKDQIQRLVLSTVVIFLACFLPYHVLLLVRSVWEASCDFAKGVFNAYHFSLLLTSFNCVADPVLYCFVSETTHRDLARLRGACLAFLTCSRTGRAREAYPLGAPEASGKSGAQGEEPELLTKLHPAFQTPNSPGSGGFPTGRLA

Structure (SMILES) | log(activity) [1] | log(activity) [2] | Activity index [3] | pKb [4] | Activity_index [3]
Nc1nc(NCc2ccccc2)nc(-c2c(F)cccc2CO)n1 | 1.15 | 0.35 | 5.19 | – | –
Cc1ccccc1-c1nc(N)nc(NCc2ccccc2)n1 | inactive | inactive | – | inactive | inactive
Nc1nc(NCc2ccccc2)nc(-c2cc(F)ccc2CO)n1 | 0.91 | 0.2 | 5.69 | – | –
Nc1nc(NCc2ccc(F)cc2)nc(-c2c(F)cccc2CO)n1 | 1.01 | 0.09 | 5.55 | – | –
Nc1nc(NCc2ccccc2C(F)(F)F)nc(-c2ccccc2CO)n1 | 0.6 | 0.31 | 5.96 | – | –
Nc1nc(NCc2cccc(F)c2)nc(-c2ccccc2CO)n1 | 0.7 | 0.33 | 5.55 | – | –
CC(O)c1ccccc1-c1nc(N)nc(NCc2ccccc2)n1 (stereo not given) | inactive | inactive | – | inactive | inactive
Cc1cccc(CNc2nc(N)nc(-c3c(F)cccc3CO)n2)c1 | 0.84 | 0.14 | 5.42 | – | –
Cc1ccccc1CNc1nc(N)nc(-c2ccccc2CO)n1 | 0.54 | 0.33 | 5.57 | – | –
Nc1nc(NCc2ccccc2F)nc(-c2ccccc2CO)n1 | 0.98 | 0.31 | 5.56 | – | –
Nc1nc(NCCc2ccc(Oc3ccccc3)cc2)nc(-c2cc(Cl)ccc2CO)n1 | 1.39 | -0.04 | 5.87 | – | –
Nc1nc(NCCc2ccccc2)nc(-c2ccccc2CO)n1 | 0.88 | 0.24 | 5.62 | – | –
Nc1nc(NCc2cccc(Cl)c2)nc(-c2ccccc2CO)n1 | 0.48 | 0.46 | 5.9 | – | –
CC(C)Oc1ccc(CNc2nc(N)nc(-c3ccccc3CO)n2)cc1 | 0.53 | 0.17 | 5.69 | – | –
Nc1nc(Nc2ccccc2)nc(-c2ccccc2CO)n1 | 0.72 | 0.4 | 5.04 | – | –
Nc1nc(NCCCc2ccc(Oc3ccccc3)cc2)nc(-c2ccccc2CO)n1 | 1.19 | -0.01 | 5.84 | – | –
COc1cccc(-c2nc(N)nc(NCc3ccccc3)n2)c1CO | 0.4 | 0.3 | 4.86 | – | –
CCNc1nc(NCc2ccccc2)nc(-c2ccccc2CO)n1 | 0.47 | 0.25 | 5.34 | – | –
CC(C)Oc1ccc(-c2nc(N)nc(NCc3ccccc3)n2)c(CO)c1 | 0.56 | 0.27 | 5.74 | – | –
CNc1nc(NCc2ccccc2)nc(-c2ccccc2CO)n1 | 0.48 | 0.37 | 5.36 | – | –

Structure (SMILES) | log(activity) [1] | log(activity) [2] | Activity index [3] | pKb [4] | Activity_index [3]
Nc1nc(NCc2cccc(C(F)(F)F)c2)nc(-c2ccccc2CO)n1 | 0.64 | 0.32 | 6.07 | – | –
Cc1cccc(CNc2nc(N)nc(-c3ccccc3CO)n2)c1 | 0.92 | 0.25 | 5.57 | – | –
Nc1nc(NCc2ccccc2)nc(-c2ccc(F)cc2CO)n1 | 0.64 | 0.24 | 5.46 | – | –
COc1cccc(CNc2nc(N)nc(-c3ccccc3CO)n2)c1 | 0.89 | 0.23 | 5.22 | – | –
COc1cccc(CO)c1-c1nc(N)nc(NCc2ccccc2)n1 | inactive | – | – | inactive | inactive
CCOc1ccc(CNc2nc(N)nc(-c3ccccc3CO)n2)cc1 | 0.81 | -0.01 | 5.57 | – | –
Nc1nc(NCCc2ccccc2)nc(-c2c(F)cccc2CO)n1 | 1.06 | 0.03 | 6.13 | – | –
Nc1nc(NCCCCc2ccccc2)nc(-c2c(F)cccc2CO)n1 | 1.24 | 0.06 | 5.34 | – | –
Nc1nc(NCc2ccccc2)nc(-c2c(Cl)cccc2CO)n1 | 1.25 | -0.12 | 5.56 | – | –
NCc1ccccc1-c1nc(N)nc(NCc2ccccc2)n1 | 0.86 | 0.3 | 5.01 | – | –
Nc1nc(NCc2ccccc2)nc(-c2cc(Cl)ccc2CO)n1 | 1.2 | 0.09 | 5.78 | – | –
Nc1nc(NCCCc2ccccc2)nc(-c2ccccc2CO)n1 | 0.81 | 0.08 | 6.11 | – | –
Nc1nc(NCCc2ccc(Oc3ccccc3)cc2)nc(-c2c(F)cccc2CO)n1 | 1.14 | -0.06 | 6.14 | – | –
CCOc1ccc(-c2nc(N)nc(NCc3ccccc3)n2)c(CO)c1 | 0.87 | 0.1 | 5.34 | – | –
Nc1nc(NCc2ccccc2)nc(-c2cccc(F)c2CO)n1 | 0.59 | 0.27 | 4.86 | – | –
Nc1nc(NCc2ccccc2F)nc(-c2c(F)cccc2CO)n1 | 1.09 | 0.09 | 5.4 | – | –
COc1ccccc1CNc1nc(N)nc(-c2ccccc2CO)n1 | 0.98 | 0.06 | 5.03 | – | –
CNCc1ccccc1-c1nc(N)nc(NCc2ccccc2)n1 | inactive | inactive | – | inactive | inactive
Cc1ccc(CNc2nc(N)nc(-c3ccccc3CO)n2)cc1 | 0.9 | 0.32 | 5.6 | – | –
Nc1nc(NCc2ccc(OC3CC3)cc2)nc(-c2ccccc2CO)n1 | 0.67 | 0.04 | 5.77 | – | –

Structure (SMILES) | log(activity) [1] | log(activity) [2] | Activity index [3] | pKb [4] | Activity_index [3]
CC(=O)c1ccccc1-c1nc(N)nc(NCc2ccccc2)n1 | inactive | inactive | – | inactive | inactive
COc1ccc(-c2nc(N)nc(NCc3ccccc3)n2)c(CO)c1 | 0.46 | 0.14 | 4.97 | – | –
Nc1nc(NCCc2ccc(Oc3ccccc3)cc2)nc(-c2ccccc2CO)n1 | 0.83 | 0.03 | 5.9 | – | –
Nc1nc(NCc2ccc(C(F)(F)F)cc2)nc(-c2ccccc2CO)n1 | 0.78 | 0.3 | 6.1 | – | –
Nc1nc(NCCCc2ccc(Oc3ccccc3)cc2)nc(-c2c(F)cccc2CO)n1 | 1.15 | 0.01 | 6.1 | – | –
Nc1nc(NCCCCc2ccccc2)nc(-c2cc(Cl)ccc2CO)n1 | 1.09 | 0.06 | 6.14 | – | –
COc1ccccc1CNc1nc(N)nc(-c2c(F)cccc2CO)n1 | 1.12 | -0.12 | 5.11 | – | –
Nc1cc(-c2ccccc2CO)nc(NCc2ccccc2)n1 | inactive | inactive | – | inactive | inactive
COc1ccc(CO)c(-c2nc(N)nc(NCc3ccccc3)n2)c1 | 0.61 | 0.18 | 4.77 | – | –
Nc1nc(NCCCc2ccccc2)nc(-c2c(F)cccc2CO)n1 | 1.19 | 0.02 | 5.67 | – | –
COc1ccc(CNc2nc(N)nc(-c3ccccc3CO)n2)cc1 | 0.78 | 0.49 | 4.61 | – | –
Nc1nc(NCc2ccccc2Cl)nc(-c2ccccc2CO)n1 | 0.64 | 0.23 | 5.94 | – | –
Nc1nc(NCc2ccccc2)nc(-c2ccccc2)n1 | inactive | inactive | – | inactive | inactive
Nc1nc(NCc2ccccc2)nc(-c2ccc(Cl)cc2CO)n1 | 1.01 | 0.11 | 5.87 | – | –
Nc1nc(NCc2ccc(Oc3ccccc3)cc2)nc(-c2cc(Cl)ccc2CO)n1 | 1.05 | 0.03 | 5.78 | – | –
Nc1nc(NCc2ccc(Oc3ccccc3)cc2)nc(-c2ccccc2CO)n1 | 0.95 | 0 | 6.14 | – | –
Nc1nc(NCCCCc2ccc(Oc3ccccc3)cc2)nc(-c2ccccc2CO)n1 | 1.03 | 0.09 | 5.94 | – | –
Nc1nc(NCc2ccc(F)cc2)nc(-c2ccccc2CO)n1 | 1.09 | 0.36 | 5.42 | – | –
